In ChEMBL document CHEMBL3244103, “Modifications of primiaquine as antimalarials. 2. 5-Phenylthio and 5-anilino derivatives of primaquine” (J Med Chem, 1978):
Activity calls are given as the source filed them. No cut-off for these calls is given here.

Legend:
[1] = system: Plasmodium cynomolgi; test: Antimalarial activity against Plasmodium cynomolgi infected in rhesus monkey at 10 mg/kg; format: functional, organism-based; design: dose 10 mg/kg
Outline: (§1)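 Radical curative test in rhesus monkeys infected with P. cynomolgi, with compounds given at 0.5, 1 or 10 mg/kg. The read-out is either cures per number of animals treated or the day of relapse for animals not cured.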

[2] = system: Plasmodium cynomolgi; test: Antimalarial activity against Plasmodium cynomolgi infected in rhesus monkey at 0.5 mg/kg; format: functional, organism-based; design: dose 0.5 mg/kg; outline: as §1
[3] = system: Plasmodium berghei; test: Antimalarial activity against Plasmodium berghei infected in mouse at 320 to 640 mg/kg
[4] = species: Mus musculus; test: Toxicity in mouse; settings: in vivo
[5] = system: Rhesus monkey; test: Toxicity in rhesus monkey at 160 mg/kg; format: organism-based, Macaca mulatta; design: dose 160 mg/kg; settings: in vivo
[6] = system: Plasmodium cynomolgi; test: Antimalarial activity against Plasmodium cynomolgi infected in rhesus monkey at 1 mg/kg; format: functional, organism-based; design: dose 1 mg/kg; outline: as §1

COc1cc(NC(C)CCCN)c2ncccc2c1Sc1ccc2ccccc2c1 (stereo unspecified)
Activity [1]: Active

COc1cc(NC(C)CCCN)c2ncccc2c1Sc1ccc(Cl)cc1 (stereo unspecified)
Activity [2]: inactive
Activity [1]: Active

COc1cc(NC(C)CCCN)c2ncccc2c1Sc1cccc(Cl)c1 (stereo unspecified)
Activity [1]: Active

COc1ccc(Sc2c(OC)cc(NC(C)CCCN)c3ncccc23)cc1.O=C(O)CC(O)(CC(=O)O)C(=O)O (stereo unspecified)
Activity [3]: Active
Activity [4]: Non-toxic

COc1cc(NC(C)CCCN)c2ncccc2c1.O=P(O)(O)O.O=P(O)(O)O (stereo unspecified) [PRIMAQUINE PHOSPHATE]
Activity [5]: Toxic

COc1cc(NC(C)CCCN)c2ncccc2c1Sc1ccc(Cl)c(Cl)c1 (stereo unspecified)
Activity [1]: Active

COc1cc(NC(C)CCCN)c2ncccc2c1Sc1ccccc1Cl (stereo unspecified)
Activity [1]: Active

COc1cc(NC(C)CCCN)c2ncccc2c1Sc1cccc(C(F)(F)F)c1 (stereo unspecified)
Activity [6]: Active

COc1cc(NC(C)CCCN)c2ncccc2c1Sc1cc(Cl)ccc1Cl (stereo unspecified)
Activity [1]: Active
